Measured values pooled from the literature.
Protocols differ between the studies behind these lines.
Matrix: plasma

CC(C)[C@]12O[C@H]1[C@@H]1O[C@]13[C@]1(O[C@H]1C[C@H]1C4=C(CC[C@@]13C)C(=O)OC4)[C@@H]2O  clearance (SCID mouse; intravenous; 0.6 mg/kg): 20.5 mL/min/kg
CC[C@H](C)[C@@H]1NC(=O)[C@@H]2CCCN2C(=O)[C@H](CC(C)C)NC(=O)[C@H](CC(C)C)NC(=O)CNC(=O)[C@@H](NC(=O)[C@@H](NC(=O)[C@H](CC(=O)O)NC(=O)CNC(=O)[C@@H](NC(=O)[C@H](C)NC(=O)CNC(=O)[C@H](CCCCN)NC(=O)[C@H](CC(C)C)NC(=O)[C@H](CC(C)C)NC(=O)[C@H](CCCCN)NC(=O)CNC(=O)[C@@H](NC(=O)[C@@H](N)CC(C)C)C(C)C)C(C)C)C(C)C)CSSC[C@@H](C(=O)O)NC1=O  C0 (female C57BL/6 mouse; intravenous; 10 mg/kg; single dose): 3190 ng/mL
CC(=O)c1c(C)c2cnc(Nc3ccc(C4CCN(CCS(C)(=O)=O)CC4)cn3)nc2n(C2CCCC2)c1=O  Cmax (male beagle dog; oral; 6 mg/kg; multiple doses): 98.5 ng/mL
CC(C)=CCC[C@](C)(O[C@@H]1O[C@H](CO)[C@@H](O)[C@H](O)[C@H]1O)[C@H]1CC[C@]2(C)[C@@H]1[C@H](O)C[C@@H]1[C@@]3(C)CC[C@H](O)C(C)(C)[C@@H]3CC[C@]12C  clearance (mouse; intravenous; 2 mg/kg): 0.46 L/h
CC[C@H](C)CCCCC(=O)N[C@@H](CCN)C(=O)N[C@H](C(=O)N[C@@H](CCN)C(=O)N[C@H]1CCNC(=O)[C@H]([C@@H](C)O)NC(=O)[C@H](CCN)NC(=O)[C@H](CCN)NC(=O)[C@H](CC(C)C)NC(=O)[C@@H](CC(C)C)NC(=O)[C@H](CCN)NC1=O)[C@@H](C)O  Tmax (male Sprague-Dawley rat; subcutaneous; 10 mg/kg): 2.67 h
C[C@@H](O)[C@@H]1NC(=O)CNC(=O)[C@H](Cc2c[nH]cn2)NC(=O)[C@H](Cc2c[nH]c3ccccc23)NC(=O)[C@H](CC(N)=O)NC(=O)CNC(=O)C[C@@H](C(=O)N[C@@H](Cc2c[nH]c3ccccc23)C(=O)N[C@@H](Cc2ccccc2)C(=O)N[C@@H](Cc2ccccc2)C(=O)N[C@@H](CC(N)=O)C(=O)N[C@@H](Cc2ccc(O)cc2)C(=O)N[C@@H](Cc2ccc(O)cc2)C(=O)N[C@@H](Cc2c[nH]c3ccccc23)C(=O)O)NC(=O)[C@@H]2CCCN2C(=O)[C@H](CO)NC1=O  clearance (mouse; intravenous; 3 mg/kg): 1.34 mL/min/kg
N=C(N)NCCC[C@H](NC(=O)[C@H](Cc1ccccc1)NC(=O)[C@H](CCC(N)=O)NC(=O)OCc1ccccc1)C(=O)c1nccs1  clearance (female C57BL/6 mouse; intravenous; 5 mg/kg): 70.2 mL/min/kg
CC[C@H](C)[C@H](NC(=O)[C@H](Cc1ccccc1)NC(=O)[C@H](CCC(=O)O)NC(=O)[C@H](CCCCN)NC(=O)[C@H](C)NC(=O)[C@H](C)NC(=O)[C@H](CCC(N)=O)NC(=O)CNC(=O)[C@H](CCC(=O)O)NC(=O)[C@H](CC(C)C)NC(=O)[C@H](Cc1ccc(O)cc1)NC(=O)[C@H](CO)NC(=O)[C@H](CO)NC(=O)[C@@H](NC(=O)[C@H](CC(=O)O)NC(=O)[C@H](CO)NC(=O)[C@@H](NC(=O)[C@H](Cc1ccccc1)NC(=O)[C@@H](NC(=O)CNC(=O)[C@H](CCC(=O)O)NC(=O)[C@H](C)NC(=O)N(N)Cc1c[nH]cn1)[C@@H](C)O)[C@@H](C)O)C(C)C)C(=O)N[C@@H](C)C(=O)N[C@@H](Cc1c[nH]c2ccccc12)C(=O)N[C@@H](CC(C)C)C(=O)N[C@H](C(=O)N[C@@H](CCCNC(=N)N)C(=O)NCC(=O)N[C@@H](CCCNC(=N)N)C(=O)NCC(=O)O)C(C)C  C0 (male CD-1 mouse; intravenous; 1 mg/kg; single dose): 37700 ng/mL
